Values after ≈ are worked out from the molar mass of the structure shown. Active and inactive are the calls of the source. The rule behind the calls is not given here.
Columns and labels:
[1] = Stability in mouse plasma in presence of PBS at 40 uM after 3 hrs; type: ADME, cell-free; conditions: read-out: Stability
Pseudomonas aeruginosa = experiment: […] activity against […] aeruginosa 27853 after 24 hrs by broth dilution assay; type: functional; conditions: Pseudomonas aeruginosa, 27853, 24 h
In short: (§1)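 Broth microdilution in microtiter format at a seeding density of 10^3/mL. C. albicans was grown in Sabouraud dextrose broth; S. aureus and P. aeruginosa in cation-supplemented Mueller-Hinton broth. Incubated at 37°C, with growth scored after 24 h. MIC taken as the lowest concentration giving complete growth inhibition.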

[2] = Solubility at pH 5; type: physicochemical; conditions: buffer
Homo sapiens [3] = species on record: Homo sapiens; experiment: Unbound fraction in human plasma at 10 uM
786-0 = experiment: Cytotoxicity against human 786-0 cells assessed cell growth; type: functional
COLO 205 = experiment: Cytotoxicity against human COLO205 cells assessed cell growth; type: functional
NCI-H226 = experiment: Cytotoxicity against human NCI-H226 cells assessed cell growth; type: functional
OVCAR-5 = experiment: Cytotoxicity against human OVCAR5 cells assessed cell growth; type: functional
[4] = Metabolic stability in mouse liver microsomes assessed as compound metabolized at 1 uM in the presence of NADPH; type: ADME, Microsome; conditions: read-out: Activity
NCI-H23 = experiment: Cytotoxicity against human NCI-H23 cells assessed cell growth; type: functional
UACC-62 = experiment: Cytotoxicity against human UACC62 cells assessed cell growth; type: functional
[5] = Unbound fraction in mouse plasma at 1 uM; type: ADME, cell-free
SW-620 = experiment: Cytotoxicity against human SW620 cells assessed cell growth; type: functional
M14 = experiment: Cytotoxicity against human M14 cells assessed cell growth; type: functional
[6] = Metabolic satbility in human liver microsomes assessed as compound remaining at 1 uM after 60 min in the absence of NADPH; type: ADME, Microsome; conditions: read-out: Stability
MDA-MB-231 = experiment: Cytotoxicity against human MDA-MB-231 cells assessed cell growth; type: functional
PANC-1 = experiment: Cell cycle arrest in human PANC1 cells assessed as accumulation of cells at G1 phase at <=46.5 after 24 hrs by propidium iodide staining method; type: functional, cell-based
In short: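 PANC-1 cells in RPMI 1640 with 10% FBS, HEPES, antibiotics, glutamine, pyruvate and glucose, at 37°C in 5% CO2, exposed to varying compound concentrations for 24 h alongside methanol vehicle and paclitaxel positive controls. Cells then ethanol-fixed and stained with 0.02 mg/mL propidium iodide plus 0.1 mg/mL RNase A. Flow cytometry collected 10,000 events per sample, and DNA histograms were modelled for phase distribution.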

T47D = experiment: Cytotoxicity against human T47D cells assessed cell growth; type: functional
[7] = Metabolic satbility in human liver microsomes assessed as compound remaining at 1 uM after 60 min in the presence of NADPH; type: ADME, Microsome; conditions: read-out: Stability
Homo sapiens [8] = species on record: Homo sapiens; experiment: Stability in human plasma assessed as compound remaining at 40 uM after 3 hrs in presence of PBS and inorganic phosphate buffer
MCF7 = experiment: Cytotoxicity against human MCF7 cells assessed cell growth; type: functional
[9] = Protein binding in mouse plasma at 1 uM; type: ADME, cell-free; conditions: read-out: PPB (converted)
[10] = Permeability at 50 uM at pH 5 by PAMPA; type: ADME; conditions: read-out: permeability
SN12C = experiment: Cytotoxicity against human SN12C cells assessed cell growth; type: functional
NCI/ADR-RES [11] = experiment: Cytotoxicity against human NCI/ADR-RES cells; type: functional, cell-based
In short: (§2)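 IC50 value derived from at least three separate assay runs per sample.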

MDA-MB-435 = experiment: Cytotoxicity against human MDA-MB-435 cells assessed cell growth; type: functional
BXPC-3 = experiment: Cytotoxicity against human BxPC3 cells; type: functional, cell-based; in short: as §2
U-251 = experiment: Cytotoxicity against human U251 cells assessed cell growth; type: functional
[12] = Metabolic satbility in mouse liver microsomes assessed as compound remaining at 1 uM after 60 min in the absence of NADPH; type: ADME, Microsome; conditions: read-out: Stability
TK-10 = experiment: Cytotoxicity against human TK10 cells assessed cell growth; type: functional
SF-539 = experiment: Cytotoxicity against human SF539 cells assessed cell growth; type: functional
SF-268 = experiment: Cytotoxicity against human SF268 cells assessed cell growth; type: functional
MOLT-4 = experiment: Cytotoxicity against human MOLT4 cells assessed cell growth; type: functional
DU-145 = experiment: Cytotoxicity against human DU145 cells assessed cell growth; type: functional
EKVX = experiment: Cytotoxicity against human EKVX cells assessed cell growth; type: functional
CCRF-CEM = experiment: Cytotoxicity against human CCRF-CEM cells assessed cell growth; type: functional
Staphylococcus aureus = experiment: […] activity against methicillin resistant Staphylococcus aureus 700787 after 24 hrs by broth dilution assay; type: functional; conditions: Staphylococcus aureus, 700787, 24 h; in short: as §1
A549 = experiment: Cytotoxicity against human A549 cells; type: functional, cell-based; in short: as §2
NCI/ADR-RES [13] = experiment: Cytotoxicity against human NCI/ADR-RES cells assessed cell growth; type: functional
Homo sapiens [14] = species on record: Homo sapiens; experiment: Unbound fraction in human plasma at 1 uM
HL-60(TB) = experiment: Cytotoxicity against human HL-60(TB) cells assessed cell growth; type: functional; in short: as §2
[15] = Protein binding in mouse plasma at 10 uM; type: ADME, cell-free; conditions: read-out: PPB (converted)
NCI-H322M = experiment: Cytotoxicity against human NCI-H322M cells assessed cell growth; type: functional
HCC 2998 = experiment: Cytotoxicity against human HCC2998 cells assessed cell growth; type: functional
Homo sapiens [16] = species on record: Homo sapiens; experiment: Protein binding in human plasma at 10 uM; conditions: read-out: PPB (converted)

For `CC(=O)N(C)CCc1cc(Br)c(OCCCNc2ncn(C)c3ncnc2-3)c(Br)c1` [APHROCALLISTIN], which remaining at 3 h, 40 µM [1] is on record?
Its remaining at 3 h, 40 µM is 96.3%.

And the MIC (Pseudomonas aeruginosa)?
Its MIC is > 500 µg/mL.

And the solubility [2]?
Its solubility is > 267 µg/mL.

What about the fraction unbound at 10 µM (Homo sapiens [3]) of the same compound?
Its fraction unbound at 10 µM is 0.103.

What about the Activity (786-0) of the same compound?
Its Activity is 70.65%.

And the Activity (COLO 205)?
The Activity was 104.32%.

What about the Activity (NCI-H226) of the same compound?
The Activity was 44.72%.

What about the Activity (OVCAR-5) of the same compound?
The Activity was 88.65%.

What about the metabolised at 1 µM [4] of the same compound?
The metabolised at 1 µM was 98.6%.

What about the Activity (NCI-H23) of the same compound?
Its Activity is 42.18%.

And the Activity (UACC-62)?
The Activity was 79.32%.

What about the fraction unbound at 1 µM [5] of the same compound?
The fraction unbound at 1 µM was 0.15.

And the Activity (SW-620)?
The Activity was 89.87%.

What about the Activity (M14) of the same compound?
The Activity was 73.49%.

And the remaining at 1 h, 1 µM [6]?
The remaining at 1 h, 1 µM was 118%.

What about the Activity (MDA-MB-231) of the same compound?
Its Activity is 74.94%.

What about the Activity (PANC-1) of the same compound?
Its Activity is “Active”.

What about the Activity (T47D) of the same compound?
The Activity was 26.91%.

What about the remaining at 1 h, 1 µM [7] of the same compound?
The remaining at 1 h, 1 µM was 3.08%.

What about the remaining at 3 h, 40 µM (Homo sapiens [8]) of the same compound?
Its remaining at 3 h, 40 µM is 76.6%.

What about the Activity (MCF7) of the same compound?
Its Activity is 39.83%.

What about the fraction unbound at 1 µM [9] of the same compound?
The fraction unbound at 1 µM was 0.15.

What about the Papp at 50 µM [10] of the same compound?
The Papp at 50 µM was 33 ×10⁻⁶ cm/s.

And the Activity (SN12C)?
Its Activity is 92.68%.

And the IC50 (NCI/ADR-RES [11])?
Its IC50 is 34.3 µM.

What about the Activity (MDA-MB-435) of the same compound?
The Activity was 62.57%.

And the IC50 (BXPC-3)?
Its IC50 is 70.9 µM.

And the Activity (U-251)?
Its Activity is 79.39%.

And the remaining at 1 h, 1 µM [12]?
The remaining at 1 h, 1 µM was 103%.

What about the Activity (TK-10) of the same compound?
The Activity was 89.47%.

What about the Activity (SF-539) of the same compound?
Its Activity is 80.09%.

What about the Activity (SF-268) of the same compound?
The Activity was 97.87%.

And the Activity (MOLT-4)?
The Activity was 50.93%.

What about the Activity (DU-145) of the same compound?
The Activity was 102.31%.

What about the Activity (EKVX) of the same compound?
The Activity was 45.38%.

What about the Activity (CCRF-CEM) of the same compound?
The Activity was 80.24%.

What about the MIC (Staphylococcus aureus) of the same compound?
The MIC was 250 µg/mL (≈ 463 µM).

And the IC50 (A549)?
The IC50 was 15.9 µM.

What about the Activity (NCI/ADR-RES [13]) of the same compound?
Its Activity is 72.89%.

What about the fraction unbound at 1 µM (Homo sapiens [14]) of the same compound?
Its fraction unbound at 1 µM is 0.044.

What about the Activity (HL-60(TB)) of the same compound?
Its Activity is 39.94%.

And the fraction unbound at 10 µM [15]?
The fraction unbound at 10 µM was 0.309.

What about the Activity (NCI-H322M) of the same compound?
Its Activity is 76.48%.

And the Activity (HCC 2998)?
The Activity was 65.57%.

And the fraction unbound at 10 µM (Homo sapiens [16])?
Its fraction unbound at 10 µM is 0.103.
